Calb FLC: C. albicans growth inhibition with fluconazole, primary screen, CaCi-2 strain, Alamar Blue fluorescence | C. albicans CaCi-2 (fluconazole-resistant clinical isolate) + fluconazole, 48 h | growth inhibition, % (no concentration beside the values) | actives 0.57% (n = 300,000) | AID 1979, 2009;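 active means growth inhibition above about 58% in most replicates, limit read from the data, passing the limit was not always enough; inconclusive means exactly half the replicates above a set limit; inactive means most replicates below a set limit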;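 further: all wells also contain fluconazole at 8 µg/ml as a sub-toxic cotreatment; 0% = median of DMSO wells and 100% = median of geldanamycin control wells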
NLRP3 yeast inh: NALP3 inflammasome inhibitors in reconstituted yeast, primary screen, luminescence, uHTS; Yeast reconstituted NLRP3/ASC/caspase-1, beta-gal luminescence, 24 h; inhibition, % at 10 µM; actives 0.39% (n = 330,000);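 active means inhibition of 50% or more; inactive means inhibition below 50%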;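 further: plate controls were induced DMSO wells for no effect and uninduced yeast grown without galactose for full effect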
T cruzi inh: inhibitors of intracellular T. cruzi growth, primary screen, luminescence, NIH3T3 host cells; actives 1.4% (n = 300,000); T. cruzi beta-gal in NIH3T3, 90 h; inhibition, % (concentration not given with the values);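 active means mean inhibition across valid replicates above about 55%, limit read from the data; inconclusive means mean below that limit but half or more replicates reach it; inactive means mean below it, under half of replicates reach it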;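 further: signal also drops with host cell toxicity which is not excluded here; 0% = plate median of DMSO wells and 100% = zero luminescence signal; higher percent means less beta-gal luminescence so fewer parasites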
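Assay system: NIH/3T3 host cells with β-galactosidase reporter T. cruzi; input: 5,000 host fibroblasts per well; compound: single 50 nL compound addition per well in DMSO; timing: ≥90 h infection period, 3 h prior cell attachment; measured by: GalScreen β-gal luminescence, detergent lysis, 60 min; evaluation: percent inhibition of parasite-derived β-gal signal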
PolyA inhibitor: polyadenylation inhibitors in yeast reporter cells, primary screen, luminescence, S. cerevisiae; S. cerevisiae SKY197-pL101 polyadenylation reporter, beta-gal luminescence; efflux-impaired pdr1/pdr3 knockout yeast; score 100 = 6 SD above DMSO; activity score, % at 12 µM; actives 0.02% (n = 300,000); AID 1875, 2009;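 active means lowest replicate activity score at least 50, where 100 means six control SD above control mean; inconclusive means lowest score under 50 but half or more replicates reach 50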;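 further: yeast exposed to compound for 9 h at 30 °C; higher score means more reporter readthrough which indicates perturbed polyadenylation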
Lmaj promast: Leishmania major promastigote growth inhibition, primary screen | Leishmania major promastigotes, resazurin fluorescence viability | inhibition, % at 10 µM | actives 9% (n = 200,000); in the data active means inhibition above about 50%;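 further: promastigotes grown with compound for 44 hours at 28 °C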
NALP1 inh: NALP1 inflammasome inhibitors in reconstituted yeast, colorimetric, S. cerevisiae, triplicate retest | S. cerevisiae NALP1/ASC/caspase-1 growth, X-gal OD620, 72 h | inhibition, % at 10 µM | actives 0.61% (n = 280,000) | AID 2071, 2009; in the data active means inhibition mostly above about 24%, no sharp cut-off; inactive means mostly below about 32%
Active calls of the source: *. Only a selection was taken, and hits are over-represented in it overall.

What do the screens show for `CC1(C)CC(=O)C2=C(C1)NC1=C(C(=O)c3ccccc31)C2c1ccc(O)cc1` (configuration not stated)?
Calb FLC: 30; NLRP3 yeast inh: 23; T cruzi inh: -4; PolyA inhibitor: -12; Lmaj promast: -13; NALP1 inh: 24

What do the screens show for `CC(C)c1ccc(NC(=O)COc2ccccc2)cc1`?
Calb FLC: 0; NLRP3 yeast inh: 23; T cruzi inh: -4; PolyA inhibitor: -3; NALP1 inh: -5

What do the screens show for `CCN1/C(=C/c2ccc3cccc(C)c3[n+]2CC)Sc2ccccc21`?
Calb FLC: 106*; NLRP3 yeast inh: 6; T cruzi inh: 58*; PolyA inhibitor: -1; Lmaj promast: 101*; NALP1 inh: 34*

How did O=C(O)c1cc(-c2ccc(/C=C3\NC(=O)N(c4ccccc4)C3=O)o2)ccc1Cl do in these assays?
Calb FLC: -2; NLRP3 yeast inh: 7; T cruzi inh: -4; PolyA inhibitor: 10; NALP1 inh: 30*

How did O=C(c1ccc(Cl)cc1)C1CCN(Cc2ccccc2)CC1 do in these assays?
Calb FLC: -9; NLRP3 yeast inh: 9; T cruzi inh: 20; PolyA inhibitor: 0; NALP1 inh: 14

Results for O=C(C1CCC(CNS(=O)(=O)c2ccccc2)CC1)N1CCCCC1 (configuration not stated) ?
Calb FLC: -1; NLRP3 yeast inh: 16; T cruzi inh: -14; PolyA inhibitor: -4; NALP1 inh: 6

How did COc1cc(/C=C2\C(=O)N(CCC#N)N=C2C)ccc1OCC(=O)Nc1ccccc1 do in these assays?
Calb FLC: 5; NLRP3 yeast inh: 14; T cruzi inh: -4; PolyA inhibitor: 0; Lmaj promast: 60*; NALP1 inh: 27

How did O=C(Nc1ccc(Cl)cn1)c1cccc2c(Br)cccc12 do in these assays?
Calb FLC: 2; NLRP3 yeast inh: 13; T cruzi inh: 14; PolyA inhibitor: -42; NALP1 inh: 16

Results for CCOC(=O)c1cnc(Nc2nc3ccccc3o2)nc1CSC(=S)N(CC)CC ?
Calb FLC: 4; NLRP3 yeast inh: 20; T cruzi inh: 61*; PolyA inhibitor: -11; Lmaj promast: 100*; NALP1 inh: 18

How did CCOC(=O)c1cnc2c(OC)cccc2c1N1CCN(c2ccccn2)CC1 do in these assays?
Calb FLC: 25; NLRP3 yeast inh: -1; T cruzi inh: 22; PolyA inhibitor: 3; Lmaj promast: 44; NALP1 inh: 36

Results for CCCCNC(=O)C(c1ccc(OCC(=O)OC)c(C(=O)OC)c1)N(CCc1c[nH]c2ccccc12)C(=O)CCCCCN1C(=O)NC(c2ccc(-c3ccccc3)cc2)C(C(=O)OCc2ccccc2)=C1C (configuration not stated) ?
Calb FLC: -8; NLRP3 yeast inh: 7; T cruzi inh: 34; PolyA inhibitor: 3; NALP1 inh: 15

Results for Cc1ccc(Nc2nc(N)nc(CCl)n2)c(C)c1 ?
Calb FLC: -7; NLRP3 yeast inh: 12; T cruzi inh: 57*; PolyA inhibitor: -10; NALP1 inh: 1

How did CCN(Cc1ccccc1)C(=O)c1cc2c(=O)oc3ccc(C)cc3c2s1 do in these assays?
Calb FLC: 9; NLRP3 yeast inh: 25; T cruzi inh: 16; PolyA inhibitor: -20; Lmaj promast: 2; NALP1 inh: 42*

What do the screens show for `CCN1CCN(CCCNC(=O)c2csc3c2CCCCC3)CC1`?
Calb FLC: -9; NLRP3 yeast inh: -8; T cruzi inh: 11; PolyA inhibitor: 2; Lmaj promast: 99*; NALP1 inh: 26

How did N#Cc1nc(-c2cccc(Cl)c2)oc1NCc1cccnc1 do in these assays?
Calb FLC: 17; NLRP3 yeast inh: 11; T cruzi inh: 51; PolyA inhibitor: -1; Lmaj promast: 100*; NALP1 inh: 22

Results for Fc1ccccc1OCCn1c(=S)[nH]c2ccccc21 ?
Calb FLC: -12; NLRP3 yeast inh: 33; T cruzi inh: 6; PolyA inhibitor: -15; NALP1 inh: -6

How did CNC(=O)c1sc(N2N=C3/C(=C/c4ccccc4)CCCC3C2c2ccccc2)nc1C (configuration not stated) do in these assays?
Calb FLC: 18; NLRP3 yeast inh: 0; T cruzi inh: 41; PolyA inhibitor: 10; Lmaj promast: 44; NALP1 inh: 11

How did COC(=O)c1c(C)[nH]c(O)c1C=Nc1ccc(C(C)C)cc1 do in these assays?
Calb FLC: 0; NLRP3 yeast inh: 2; T cruzi inh: 58*; PolyA inhibitor: 3; Lmaj promast: -3; NALP1 inh: -4

Results for CC(C)CC(c1nnnn1Cc1ccc(F)cc1)N1CCC(C(N)=O)CC1 (configuration not stated) ?
Calb FLC: 5; NLRP3 yeast inh: 0; T cruzi inh: -16; PolyA inhibitor: -25; Lmaj promast: 11; NALP1 inh: -14

How did COc1cc(/C=C(\C#N)C(N)=O)ccc1OS(=O)(=O)c1ccc(C)cc1 do in these assays?
Calb FLC: -1; NLRP3 yeast inh: 7; T cruzi inh: 5; PolyA inhibitor: -24; Lmaj promast: 1; NALP1 inh: 31

How did CCOC(=O)c1c(C)[nH]c(C(=O)COC(=O)/C=C/c2ccc3c(c2)OCO3)c1C do in these assays?
Calb FLC: -7; NLRP3 yeast inh: 2; T cruzi inh: -2; PolyA inhibitor: 13; Lmaj promast: -7; NALP1 inh: 35

How did COc1ccccc1N1CCN(C2CCN(C3CCC(c4ccccc4)CC3)CC2)CC1 (configuration not stated) do in these assays?
Calb FLC: -5; NLRP3 yeast inh: 25; T cruzi inh: 40; PolyA inhibitor: -47; Lmaj promast: 99*; NALP1 inh: 7

What do the screens show for `CC(=O)c1ccc(OCC(O)CN2CCN(CCN3C(=O)c4cccc5cccc(c45)C3=O)CC2)cc1` (configuration not stated)?
Calb FLC: -21; NLRP3 yeast inh: -7; T cruzi inh: 9; PolyA inhibitor: -37; Lmaj promast: 91*; NALP1 inh: -15

Results for O=C1CCCC(=O)N1c1ccc(N2CCN(c3ccccc3)CC2)c([N+](=O)[O-])c1 ?
Calb FLC: -3; NLRP3 yeast inh: 13; T cruzi inh: -3; PolyA inhibitor: -9; Lmaj promast: -8; NALP1 inh: 30

How did CC(C)C(=O)NC(c1ccccc1Cl)c1c(O)ccc2ccccc12 (configuration not stated) do in these assays?
Calb FLC: 0; NLRP3 yeast inh: 12; T cruzi inh: 12; PolyA inhibitor: 12; Lmaj promast: 99*; NALP1 inh: 2
